Converted amounts (≈) assume the structure as drawn.
Legend:
[1] = Cytotoxicity against human LO2 cells assessed as inhibition of cell viability at 64 ug/ml after 24 hrs by MTT assay; assay type: cell-based, L02; settings: read-out: INH
Outline: (§1)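 LO2 hepatocytes were plated and left to attach for 24 h. DMSO stocks were diluted in medium and added, and cells were cultured for 24 h at 37 °C in humidified 5% CO2. MTT absorbance read at 490 nm. Three parallels. Inhibition computed as percent reduction of viable cells against drug-free control.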

Pichia norvegensis = experiment: Antifungal activity against Candida mycoderma after 24 hrs by microbroth dilution method; assay type: functional
Escherichia coli = experiment: Antibacterial activity against Escherichia coli DH52 by two-fold serial dilution method; assay type: functional
Outline: (§2)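 Standard two-fold serial dilution in 96-well microtest plates following NCCLS. Top dilutions printed as 32, 16, 8, 4, 2, 1, 0.5 ug/mL. Wells inoculated and held at 37 °C for 24 h. Growth judged visually and by spectrophotometer, in triplicate. MIC is the lowest concentration giving complete growth inhibition.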

[2] = Aqueous solubility of the compound by UV-spectrophotometry; assay type: physicochemical
[3] = Cytotoxicity against human LO2 cells assessed as inhibition of cell viability at 128 ug/ml after 24 hrs by MTT assay; assay type: cell-based, L02; settings: read-out: INH
Outline: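 Human hepatocyte LO2 cells were plated, attached for 24 h, then exposed to the compound diluted in medium from DMSO stock, at 37 °C in 5% CO2. Viability was read by MTT at 490 nm. Inhibition was calculated as the percent reduction of viable cells versus a drug-free control, mean of three parallels.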

[4] = Cytotoxicity against human A549 cells assessed as cell viability at 256 ug/ml after 24 hrs by CCK-8 assay; assay type: cell-based; settings: read-out: Activity
Outline: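 A549 cells were plated and allowed to attach for 24 h, then medium with the compound was added. The compound came from DMSO stocks diluted in medium to 8, 16, 32, 64, 128 and 256 µg/mL. Cells were kept at 37 °C in 5% CO2. Viability was read by CCK-8 absorbance at 450 nm against a drug-free control, three replicates.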

Bacillus spizizenii = experiment: Antibacterial activity against Bacillus subtilis ATCC 6633 by two-fold serial dilution method; assay type: functional; outline: as §2
[5] = Cytotoxicity against human LO2 cells assessed as inhibition of cell viability at 8 ug/ml after 24 hrs by MTT assay; assay type: cell-based, L02; settings: read-out: INH; outline: as §1
Cyberlindnera jadinii = experiment: Antifungal activity against Candida utilis after 24 hrs by microbroth dilution method; assay type: functional; settings: Williopsis jadinii
Outline: (§3)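 Spore suspension prepared in sterile distilled water from one-day-old cultures on Sabouraud agar, final 1-5 x 10^3 spores/mL. Compounds were serially diluted in RPMI 1640 to give eleven dilutions. Incubation at 35 °C for 24 h. Growth read visually and spectrophotometrically, in triplicate. MIC is the lowest concentration with complete inhibition.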

[6] = Dissociation constant, pKa of the compound by UV-spectroscopy; assay type: physicochemical
Outline: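 DMSO stock at 4.0 × 10^-3 mol/L added to 2 mL of buffer, then shaken 10 min at room temperature. Buffers were acetate (pH 4.0–5.0), MES (5.5–6.5), HEPES (7.0–8.0) and CHES (8.5–9.4), each from 500 mM stocks. Scans ran 210–400 nm and were normalized. Absolute differences from the acid spectrum were summed at 244 and 308 nm, plotted against pH and fitted to obtain pKa.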

Shigella dysenteriae = experiment: Antibacterial activity against Shigella dysenteriae by two-fold serial dilution method; assay type: functional
Outline: (§4)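 MIC read as the lowest concentration giving complete growth inhibition. Two-fold serial dilutions were made in 96-well plates following NCCLS, giving a series down to 0.5 µg/mL (…32, 16, 8, 4, 2, 1, 0.5). Plates were inoculated and incubated at 37 °C for 24 h. A DMSO-with-inoculum control without drug was included. Growth was monitored visually and spectrophotometrically, in triplicate.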

Calf thymus DNA = experiment: Binding affinity to calf thymus DNA by UV-vis spectroscopy; assay type: nucleic-acid assay; settings: Bos taurus
Outline: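 Calf thymus DNA held at a fixed concentration and titrated with increasing amounts of the compound. UV-vis absorption spectra were recorded at room temperature in 1.0 cm quartz cells, following the DNA band at 260 nm.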

Albumin [7] = target: T1, Albumin (Homo sapiens, UniProt P02768); experiment: Drug transport index, ratio of Kb to K0 for human serum albumin by fluorescence spectrophotometry in presence of Mg2+; assay type: ADME
T1 sequence (P02768 whole entry): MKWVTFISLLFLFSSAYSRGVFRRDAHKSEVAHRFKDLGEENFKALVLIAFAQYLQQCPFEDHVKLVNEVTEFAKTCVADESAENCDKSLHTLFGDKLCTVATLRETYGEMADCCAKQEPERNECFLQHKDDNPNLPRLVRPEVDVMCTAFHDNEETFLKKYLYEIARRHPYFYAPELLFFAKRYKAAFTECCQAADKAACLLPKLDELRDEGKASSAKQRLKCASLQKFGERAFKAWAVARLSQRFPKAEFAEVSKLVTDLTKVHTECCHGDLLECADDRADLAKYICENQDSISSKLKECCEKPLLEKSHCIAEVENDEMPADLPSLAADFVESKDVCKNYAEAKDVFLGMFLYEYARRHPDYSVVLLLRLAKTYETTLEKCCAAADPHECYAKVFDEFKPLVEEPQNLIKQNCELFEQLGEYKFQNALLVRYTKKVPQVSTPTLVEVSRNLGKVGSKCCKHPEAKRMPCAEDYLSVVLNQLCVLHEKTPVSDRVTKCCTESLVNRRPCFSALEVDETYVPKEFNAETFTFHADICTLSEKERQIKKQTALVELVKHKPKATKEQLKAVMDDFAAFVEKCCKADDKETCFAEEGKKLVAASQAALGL
Outline: (§5)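 HSA in Tris-HCl (0.05 M Tris, 0.15 M NaCl, pH 7.4) with compound, in the presence of CaCl2, KCl, MgCl2 or NiCl2. Fluorescence was excited at 295 nm and emission recorded from 300 to 450 nm at 298 K, with 2.5 nm slits. Binding constants with the metal ion (Kb) and without it (K0) were expressed as Kb/K0.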

Albumin [8] = target: T1, Albumin; experiment: Binding affinity to human serum albumin by fluorescence spectrophotometry in presence of Mg2+; assay type: ADME; settings: isolated protein
Outline: (§6)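 HSA-compound fluorescence measured in Tris-HCl (0.05 M Tris, 0.15 M NaCl, pH 7.4) with added metal chloride (CaCl2, KCl, MgCl2 or NiCl2). Excitation 295 nm, emission 300-450 nm, 298 K, 2.5 nm slits. The metal-ion effect is expressed as the ratio Kb/K0.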

Pseudomonas aeruginosa = experiment: Antibacterial activity against Pseudomonas aeruginosa by two-fold serial dilution method; assay type: functional; outline: as §2
[9] = Octanol-water partition co-efficient, log P of the compound by shake flask method; assay type: physicochemical
Streptococcus pneumoniae = experiment: Antibacterial activity against Streptococcus pneumoniae by two-fold serial dilution method; assay type: functional; outline: as §2
Staphylococcus aureus [10] = experiment: Antibacterial activity against methicillin-resistant Staphylococcus aureus N315 by two-fold serial dilution method; assay type: functional; outline: as §4
[11] = Cytotoxicity against human LO2 cells assessed as inhibition of cell viability at 16 ug/ml after 24 hrs by MTT assay; assay type: cell-based, L02; settings: read-out: INH; outline: as §1
[12] = Cytotoxicity against human LO2 cells assessed as inhibition of cell viability at 32 ug/ml after 24 hrs by MTT assay; assay type: cell-based, L02; settings: read-out: INH; outline: as §1
Albumin [13] = target: T1, Albumin; experiment: Binding affinity to human serum albumin by fluorescence spectrophotometry in presence of Ca2+; assay type: ADME; settings: isolated protein; outline: as §6
Micrococcus luteus = experiment: Antibacterial activity against Micrococcus luteus by two-fold serial dilution method; assay type: functional; outline: as §2
Albumin [14] = target: T1, Albumin; experiment: Binding affinity to human serum albumin by fluorescence spectrophotometry; assay type: ADME; settings: isolated protein
Outline: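 HSA dissolved in Tris-HCl buffer (0.05 M Tris, 0.15 M NaCl, pH 7.4). Fluorescence emission scanned 300-450 nm at 298 K with excitation at 295 nm, 2.5 nm slits and 1.0 cm quartz cells.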

Albumin [15] = target: T1, Albumin; experiment: Binding affinity to human serum albumin by fluorescence spectrophotometry in presence of Ni2+; assay type: ADME; settings: isolated protein; outline: as §6
Albumin [16] = target: T1, Albumin; experiment: Drug transport index, ratio of Kb to K0 for human serum albumin by fluorescence spectrophotometry in presence of […]; assay type: ADME; outline: as §5
Albumin [17] = target: T1, Albumin; experiment: Drug transport index, ratio of Kb to K0 for human serum albumin by fluorescence spectrophotometry in presence of Ni2+; assay type: ADME; outline: as §5
[18] = Antibacterial activity against Eberthella typhosa by two-fold serial dilution method; assay type: functional; outline: as §4
Albumin [19] = target: T1, Albumin; experiment: Drug transport index, ratio of Kb to K0 for human serum albumin by fluorescence spectrophotometry in presence of Ca2+; assay type: ADME; outline: as §5
Staphylococcus aureus [20] = experiment: Antibacterial activity against Staphylococcus aureus ATCC 25923 by two-fold serial dilution method; assay type: functional; outline: as §2
Saccharomyces cerevisiae = experiment: Antifungal activity against Saccharomyces cerevisiae after 24 hrs by microbroth dilution method; assay type: functional; outline: as §3
Albumin [21] = target: T1, Albumin; experiment: Binding affinity to human serum albumin by fluorescence spectrophotometry in presence of K+; assay type: ADME; settings: isolated protein; outline: as §6
Candida albicans = experiment: Antifungal activity against Candida albicans ATCC 76615 after 24 hrs by microbroth dilution method; assay type: functional; settings: ATCC 76615, 24 h; outline: as §3

In the case of `Cc1ncc([N+](=O)[O-])n1CC(O)Cn1cc(C(=O)O)c(=O)c2ccc(C(F)(F)F)cc21` (configuration not stated), the cytotoxicity at 24 h, 64 ug/ml [1] is reported as 15.2%, the MIC (Pichia norvegensis) is reported as 64 µg/mL (≈ 145 µM) and the MIC (Escherichia coli) is reported as 0.5 µg/mL (≈ 1.14 µM). The solubility [2] was 790 µg/mL (≈ 1790 µM), the cytotoxicity at 24 h, 128 ug/ml [3] was 17.5% and the viability at 24 h, 256 ug/ml [4] was > 83%. The MIC (Bacillus spizizenii) was 4 µg/mL (≈ 9.08 µM), the cytotoxicity at 24 h, 8 ug/ml [5] was 3.6% and the MIC (Cyberlindnera jadinii) was 512 µg/mL (≈ 1160 µM). The pKa [6] was 5.6, the MIC (Shigella dysenteriae) was 0.5 µg/mL (≈ 1.14 µM) and the Activity (Calf thymus DNA) was “Dose-dependent effect”. It also gave a Ratio (Albumin [7]) of 0.91, a Kb (Albumin [8]) of 5.63 ×10⁴ L/mol and an MIC (Pseudomonas aeruginosa) of 4 µg/mL (≈ 9.08 µM). For the same molecule, the logP [9] was -0.25, the MIC (Streptococcus pneumoniae) was 4 µg/mL (≈ 9.08 µM) and the MIC (Staphylococcus aureus [10]) was 1 µg/mL (≈ 2.27 µM). The cytotoxicity at 24 h, 16 ug/ml [11] was 6.7%, the cytotoxicity at 24 h, 32 ug/ml [12] was 10.3% and the Kb (Albumin [13]) was 3.61 ×10⁴ L/mol. For the same molecule, the MIC (Micrococcus luteus) was 1 µg/mL (≈ 2.27 µM), the Kb (Albumin [14]) was 5.15 ×10⁴ L/mol and the Kb (Albumin [15]) was 5.07 ×10⁴ L/mol. For the same molecule, the Ratio (Albumin [16]) was 1.51, the Ratio (Albumin [17]) was 1.02 and the MIC [18] was 8 µg/mL (≈ 18.2 µM). It also gave a Ratio (Albumin [19]) of 1.43, an MIC (Staphylococcus aureus [20]) of 4 µg/mL (≈ 9.08 µM) and an MIC (Saccharomyces cerevisiae) of 64 µg/mL (≈ 145 µM). It also gave a Kb (Albumin [21]) of 3.42 ×10⁴ L/mol and an MIC (Candida albicans) of 64 µg/mL (≈ 145 µM).
